Reference: PubChem BioAssay
The source made the active and inactive calls.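 Rule for the calls, unless noted: active = viability at or below 10% of carrier control in both of two separate runs; inconclusive = viability at or below 10% in only one of the two runs; inactive = the rest.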

Key:
[1] = Her2 expression decrease, cell viability multiplex – SKBR3 breast tumor cells, AlphaScreen, ATP viability, primary screen (AID 461;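 active = Her2 level under about 52% in both replicate screens, with viability over 70% of control, limit read from the data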;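 for Her2 level: lower value means less Her2 protein in the cells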;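 for viability: percent of carrier control wells set as 100% viability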); conditions: SKBR3 Her2 protein level, 18-24 h, measured here: SKBR3 viability, ATP luminescence, at 10 µM
[2] = biological target: Receptor tyrosine-protein kinase erbB-2 (Homo sapiens) (UniProt P04626); assay: as above; conditions: 18-24 h, at 10 µM, stronger effect = lower value
Chain of Receptor tyrosine-protein kinase erbB-2 (Homo sapiens) (P04626 whole entry, looked up): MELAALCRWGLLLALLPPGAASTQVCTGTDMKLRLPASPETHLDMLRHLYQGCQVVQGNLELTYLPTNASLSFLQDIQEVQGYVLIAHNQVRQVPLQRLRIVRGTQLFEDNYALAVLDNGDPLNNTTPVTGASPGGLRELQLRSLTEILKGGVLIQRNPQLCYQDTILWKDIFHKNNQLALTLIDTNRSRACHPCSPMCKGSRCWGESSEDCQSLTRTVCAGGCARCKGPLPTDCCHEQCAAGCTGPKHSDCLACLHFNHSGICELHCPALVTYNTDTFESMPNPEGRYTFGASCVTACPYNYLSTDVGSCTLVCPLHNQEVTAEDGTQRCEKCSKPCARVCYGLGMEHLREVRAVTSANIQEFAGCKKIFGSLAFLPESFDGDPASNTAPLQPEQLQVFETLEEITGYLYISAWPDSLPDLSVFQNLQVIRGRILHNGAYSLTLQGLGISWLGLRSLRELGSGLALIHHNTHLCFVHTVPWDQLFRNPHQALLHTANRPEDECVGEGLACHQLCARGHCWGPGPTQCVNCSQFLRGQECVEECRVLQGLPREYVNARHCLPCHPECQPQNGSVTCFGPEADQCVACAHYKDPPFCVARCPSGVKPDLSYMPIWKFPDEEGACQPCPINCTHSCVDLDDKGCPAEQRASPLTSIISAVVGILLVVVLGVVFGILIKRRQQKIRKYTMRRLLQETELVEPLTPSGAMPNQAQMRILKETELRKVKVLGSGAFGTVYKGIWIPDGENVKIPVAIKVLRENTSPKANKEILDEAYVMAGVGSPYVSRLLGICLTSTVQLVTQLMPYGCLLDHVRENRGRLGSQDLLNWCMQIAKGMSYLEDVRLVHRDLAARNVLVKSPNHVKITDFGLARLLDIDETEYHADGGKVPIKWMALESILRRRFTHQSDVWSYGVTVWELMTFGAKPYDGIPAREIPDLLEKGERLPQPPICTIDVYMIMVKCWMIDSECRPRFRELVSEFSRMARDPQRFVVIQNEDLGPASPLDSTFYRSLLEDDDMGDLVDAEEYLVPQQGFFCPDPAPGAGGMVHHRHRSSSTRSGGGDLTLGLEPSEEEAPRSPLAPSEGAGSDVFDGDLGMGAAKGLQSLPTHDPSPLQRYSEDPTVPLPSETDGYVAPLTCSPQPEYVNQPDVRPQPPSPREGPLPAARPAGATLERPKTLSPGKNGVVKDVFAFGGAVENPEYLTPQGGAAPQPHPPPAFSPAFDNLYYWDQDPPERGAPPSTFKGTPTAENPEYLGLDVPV

[3] = reduced viability of SK-BR-3 breast cancer cells – cell-based, 24 h, human, pilot screen (AID 572); conditions: SK-BR-3 viability, CellTiter-Glo luminescence, at 10 µM, stronger effect = lower value;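 note: compound exposure lasted between 18 and 24 h rather than exactly 24 h; 100% = carrier-treated control wells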
[4] = HUVEC growth inhibition – cell-based, human, primary screen (AID 575;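 active = viability at or below 30% in both replicate assays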;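 note: 100% = median of untreated cell wells with 0.1% DMSO on each plate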); conditions: HUVEC proliferation, CellTiter-Glo luminescence, 72 h; at 10 µM; stronger effect = lower value
How it was run: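 Test system – primary HUVEC, no more than 12 passages · Dosing – one dose, 10 µM final, 0.1% DMSO · Times – 72 h treatment at 37 °C · Measured by – ATP-based CellTiter-Glo luminescent read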

[5] = H69AR cell proliferation blockers – human, duplicate replicates, primary screen (AID 580;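 active = viability at or under a set limit in both replicates, limit being median viability minus 3 SD, cut at about 48% in these data, passing the limit was not always enough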;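 note: 100% = mean luminescence of untreated wells and 0% = no signal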); conditions: H69AR lung tumor cells viability, ATP luminescence, 72 h; at 10 µM; stronger effect = lower value
[6] = MRP1 drug-resistance reversers in H69AR cells – cell-based, doxorubicin co-treatment, pilot screen (AID 601;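 active = viability loss from added drug above about 55%, and viability with drug at most 40%, in both replicates, limit read from the data, passing the limit was not always enough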); conditions: CellTiter-Glo, 72 h, at 10 µM; for differential viability (reversal): stronger effect = higher value
[7] = yeast transport mutant growth inhibition pilot in 384-well plates, post-Golgi transport modulator project (AID 636; in the data active = inhibition above about 31%); conditions: absorbance 615 nm, about 18 h, stronger effect = higher value
[8] = growth suppression of yeast trafficking mutant, preliminary HTS, modulators of trafficking downstream of Golgi apparatus project, 1536-format plate, OD 615 nm (AID 637; in the data active = inhibition above about 30%); conditions: yeast transport mutant growth, absorbance 615 nm, 18 h; stronger effect = higher value
[9] = H69AR cells + 2 uM doxorubicin, measured here: viability with 2 uM doxorubicin, stronger effect = lower value
[10] = H69AR cells, compound alone cytotoxicity

Structure (SMILES) | viability [1] [%] | Her2 level [2] | viability [3] | viability [4] | viability [5] | differential viability (reversal) ([6]; H69AR cells + 2 uM doxorubicin) | viability [6, 9] [%] | viability [6, 10] [%] | inhibition [7] | inhibition [8]
CCn1c(=S)ccc2ccc(OC)cc21 | 88.5 | 114% (inactive) | 88.5% (inactive) | 98.7% (inactive) | 101% (inactive) | 13.2% (inactive) | 87.6 | 101 | -5.14% (inactive) | -7.46% (inactive)
Cc1ccccc1NC(=O)C1Cc2ccccc2C(=O)O1 (stereo not given) | 134 | 112% (inactive) | 134% (inactive) | 116% (inactive) | 98.7% (inactive) | 7.54% (inactive) | 91.2 | 98.7 | -4.93% (inactive) | 3.23% (inactive)
COc1ccc2c(c1)CCc1c(C(=O)N3CCCc4ccccc43)noc1-2 | 98 | 87% (inactive) | 98% (inactive) | 80.8% (inactive) | 81.1% (inactive) | 3% (inactive) | 78.1 | 81.1 | -6.05% (inactive) | -8.91% (inactive)
COCCN1CCN(c2c(C)c(C)nc3cc(-c4cccc(OC)c4)nn23)CC1 | 100 | 83.5% (inactive) | 100% (inactive) | 91.1% (inactive) | 95.4% (inactive) | 12.7% (inactive) | 82.7 | 95.4 | -5.45% (inactive) | -1.43% (inactive)
CCc1ccccc1NC(=O)C(C#N)Cc1cccnc1 (stereo not given) | 90 | 88.5% (inactive) | 90% (inactive) | 97.4% (inactive) | 94.6% (inactive) | -1.77% (inactive) | 96.3 | 94.6 | -2.57% (inactive) | -0.49% (inactive)
CCOC(=O)C1=C(CN2CCOCC2)NC(=O)NC1c1cc(C)ccc1C (stereo not given) | 92 | 89% (inactive) | 92% (inactive) | 101% (inactive) | 78.9% (inactive) | 16.7% (inactive) | 62.2 | 78.9 | -6.76% (inactive) | 4.33% (inactive)
C#CCSc1nnc(-c2ccccc2)c(=O)[nH]1 | 92.5 | 91% (inactive) | 92.5% (inactive) | 89.4% (inactive) | 94.7% (inactive) | 3.12% (inactive) | 91.5 | 94.7 | -3.92% (inactive) | -5.9% (inactive)
NC(=O)C1CCN(CC(=O)N2c3ccccc3CCc3ccccc32)CC1 | 117 | 114% (inactive) | 117% (inactive) | 103% (inactive) | 93.9% (inactive) | 1.55% (inactive) | 92.3 | 93.9 | -5.53% (inactive) | 5.25% (inactive)
O=C1NC2=C(C(=O)CCC2)C(c2ccc3ncccc3c2)N1 (stereo not given) | 106 | 91% (inactive) | 106% (inactive) | 115% (inactive) | 98.4% (inactive) | 12.6% (inactive) | 85.8 | 98.4 | -1.64% (inactive) | 1.9% (inactive)
C=CCc1c(C)nc(SC)nc1Nc1ccc(C(=O)O)cc1 | 106 | 74.5% (inactive) | 106% (inactive) | 84.2% (inactive) | 86.9% (inactive) | 1.22% (inactive) | 85.7 | 86.9 | -6.89% (inactive) | 3.28% (inactive)
CCc1ccc(NC(=O)C2CC(=O)N(C(C)C)C2)cc1 (stereo not given) | 111 | 104% (inactive) | 111% (inactive) | 100% (inactive) | 90.8% (inactive) | -3.8% (inactive) | 94.6 | 90.8 | -4.13% (inactive) | -2.46% (inactive)
COc1ccccc1NC(=O)c1ccc(NC(=O)CSc2nnnn2C)cc1 | 92 | 96% (inactive) | 92% (inactive) | 84% (inactive) | 13.1% (active) | -25.5% (inactive) | 38.7 | 13.1 | -6% (inactive) | -2.13% (inactive)
CSC1=C(C#N)C(c2ccc(Cl)cc2)C2=C(CC(C)(C)CC2=O)N1 (stereo not given) | 102 | 95% (inactive) | 102% (inactive) | 72.1% (inactive) | 66% (inactive) | 32.4% (inactive) | 33.6 | 66 | -3.92% (inactive) | -1.48% (inactive)
CCc1nc(N)c(C#N)c(-c2ccncc2)c1C | 102 | 95% (inactive) | 102% (inactive) | 89.2% (inactive) | 102% (inactive) | 21.1% (inactive) | 80.6 | 102 | -4.27% (inactive) | -0.82% (inactive)
Cn1c(CN2CCOCC2)nc2cc(NC(=O)c3ccccc3Cl)ccc21 | 102 | 103% (inactive) | 102% (inactive) | 92% (inactive) | 97.1% (inactive) | -2.36% (inactive) | 99.5 | 97.1 | -3.55% (inactive) | -2.42% (inactive)
CCC(OC(=O)c1cccs1)C(=O)NCc1ccco1 (stereo not given) | 103 | 93% (inactive) | 103% (inactive) | 98.6% (inactive) | 91.4% (inactive) | 9.38% (inactive) | 82 | 91.4 | -2.86% (inactive) | 1.97% (inactive)

Structure (SMILES) | viability [1] [%] | Her2 level [2] | viability [3] | viability [4] | viability [5] | differential viability (reversal) ([6]; H69AR cells + 2 uM doxorubicin) | viability [6, 9] [%] | viability [6, 10] [%] | inhibition [7] | inhibition [8]
O=C(OCC(=O)N1CCC(Cc2ccccc2)CC1)c1ccc[nH]c1=O | 80.5 | 102% (inactive) | 80.5% (inactive) | 117% (inactive) | 92.6% (inactive) | 2.25% (inactive) | 90.4 | 92.6 | 0.13% (inactive) | -12.3% (inactive)
Cc1noc(C)c1CSc1nnc2n(-c3ccccc3)c(=O)c3ccccc3n12 | 72.5 | 75.5% (inactive) | 72.5% (inactive) | 105% (inactive) | 81.7% (inactive) | -18.9% (inactive) | 101 | 81.7 | 2.31% (inactive) | -5.83% (inactive)
COc1ccc(C2c3sc(=O)[nH]c3SC3C4CCC(C4)C23)cc1 (stereo not given) | 99.5 | 94.5% (inactive) | 99.5% (inactive) | 80.1% (inactive) | 89.7% (inactive) | 1.93% (inactive) | 87.7 | 89.7 | 6.4% (inactive) | 5.97% (inactive)
CCC(c1nnnn1CCOC)N(Cc1ccc(C)cc1)Cc1cc2cc(OC)ccc2[nH]c1=O (stereo not given) | 115 | 89% (inactive) | 115% (inactive) | 71.9% (inactive) | 72.5% (inactive) | 7.76% (inactive) | 64.7 | 72.5 | -3.03% (inactive) | -1.77% (inactive)
Cc1ccc(CNC(=O)CSc2n[nH]c(N)n2)cc1 | 100 | 99.5% (inactive) | 100% (inactive) | 82.3% (inactive) | 96.6% (inactive) | -1.86% (inactive) | 98.5 | 96.6 | 0.79% (inactive) | 5.9% (inactive)
Cc1cc(NC(=O)CSc2nc3ccsc3c(=O)n2NC(=O)c2ccccc2)no1 | 94.5 | 100% (inactive) | 94.5% (inactive) | 93.9% (inactive) | 97.1% (inactive) | 12% (inactive) | 85.1 | 97.1 | -0.93% (inactive) | 13.8% (inactive)
COc1ccc(C(=O)Cn2c(N3CCCCC3)nc3c2c(=O)n(C)c(=O)n3C)cc1OC | 94 | 98.5% (inactive) | 94% (inactive) | 83.9% (inactive) | 92.7% (inactive) | -6.42% (inactive) | 99.1 | 92.7 | 1.18% (inactive) | -1.48% (inactive)
Cn1nc(C(=O)N2CCOCC2)c2ccccc2c1=O | 93 | 114% (inactive) | 93% (inactive) | 88.9% (inactive) | 89.3% (inactive) | 5.89% (inactive) | 83.4 | 89.3 | -1.3% (inactive) | 0.67% (inactive)
COc1ccc(Cl)cc1Nc1nc(C)cc(=O)[nH]1 | 95 | 86% (inactive) | 95% (inactive) | 80.6% (inactive) | 95.8% (inactive) | 2.12% (inactive) | 93.7 | 95.8 | -3.68% (inactive) | -0.97% (inactive)
COc1ccc(CCNc2nc(N3CCOCC3)nc(N3CCOCC3)n2)cc1OC | 81 | 91% (inactive) | 81% (inactive) | 108% (inactive) | 96.7% (inactive) | 2.03% (inactive) | 94.6 | 96.7 | 0.4% (inactive) | -4.84% (inactive)
CC(C)(C)n1nnnc1CN1CCN(C2CCCC2)CC1 | 84 | 84% (inactive) | 84% (inactive) | 101% (inactive) | 104% (inactive) | 3.04% (inactive) | 101 | 104 | -7.7% (inactive) | -2.3% (inactive)
CC(=O)N1CCc2cc(S(=O)(=O)NC(C(=O)NCc3ccccc3)C(C)C)ccc21 (stereo not given) | 97 | 95.5% (inactive) | 97% (inactive) | 94.6% (inactive) | 102% (inactive) | 12.1% (inactive) | 90.1 | 102 | -2.5% (inactive) | -10% (inactive)
COc1ccccc1N1CC(O)=C(c2nc3ccccc3c(=O)[nH]2)C1=N | 116 | 72% (inactive) | 116% (inactive) | 102% (inactive) | 71.7% (inactive) | -13.9% (inactive) | 85.7 | 71.7 | -4.05% (inactive) | 1.59% (inactive)
CCC(C)N=C1SCC(C)(/C=N/O)S1 (stereo not given) | 97 | 88.5% (inactive) | 97% (inactive) | 116% (inactive) | 104% (inactive) | 7.86% (inactive) | 95.8 | 104 | -2.37% (inactive) | -0.98% (inactive)
Cn1c(=O)[nH]c(=O)c2c1nc(N(CCO)Cc1ccccc1)n2Cc1ccccc1Cl | 90.5 | 82.5% (inactive) | 90.5% (inactive) | 80.2% (inactive) | 81.6% (inactive) | 26% (inactive) | 55.6 | 81.6 | -5.47% (inactive) | 3.44% (inactive)
CCOc1ccccc1N(CC(=O)NC1CCCC1)C(=O)CCCC(=O)Nc1ccccn1 | 91 | 93.5% (inactive) | 91% (inactive) | 106% (inactive) | 112% (inactive) | 15.3% (inactive) | 96.3 | 112 | -2.16% (inactive) | 6.03% (inactive)
